Blank lines part the entries; values can stand above or below the compound they belong to. Calls of active or inactive are those of the source. No cut-off for these calls is given here.
Columns and labels:
[1] = biological target: T1, Metabotropic glutamate receptor 5 (Rattus norvegicus, UniProt P31424); assay: (§1) Positive allosteric modulator activity at rat mGlu5 receptor expressed in HEK293 cells assessed as potentiation of glutamate-induced response relative to glutamate; type: cell-based
[2] = biological target: Metabotropic glutamate receptor 5 (Rattus norvegicus) (UniProt P31424); assay: Positive allosteric modulator activity at rat mGlu5 receptor expressed in HEK293 cells assessed as fold shift in glutamate induced response at 10 uM; type: cell-based
[3] = biological target: T1, Metabotropic glutamate receptor 5; assay: Antagonist activity at rat mGlu5 receptor expressed in HEK293 cells assessed as inhibition of glutamate-induced response; type: functional, cell-based
[4] = biological target: Metabotropic glutamate receptor 5 (Rattus norvegicus) (UniProt P31424); assay: Antagonist activity at rat mGlu5 receptor expressed in HEK293 cells assessed as inhibition of glutamate-induced response at 10 uM; type: functional, cell-based; design: scale not given: the % may be the effect or the level left
[5] = biological target: Metabotropic glutamate receptor 5 (Rattus norvegicus) (UniProt P31424); assay: as §1; type: cell-based
Rattus norvegicus [6] = assay: Anxiolytic activity against Sprague-Dawley rat Geller-Seifter conflict model assessed as increase punished response rate at 30 mg/kg, ip; type: functional; conditions: route intraperitoneal
Procedure, shortened: (§2)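 Modified Geller-Seifter conflict schedule with punished and unpunished components. Animals were tested on 1, 3, 10 and 30 mg/kg and on vehicle. Read-out was the number of responses in each component, as mean ± SEM for eighteen animals. Analysis used ANOVA with Newman-Keuls post hoc comparison to vehicle.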

[7] = biological target: Metabotropic glutamate receptor 8 (Homo sapiens, UniProt O00222); assay: Antagonist activity at mGlu8 receptor; type: functional
[8] = biological target: Metabotropic glutamate receptor 3 (Homo sapiens, UniProt Q14832); assay: Antagonist activity at mGlu3 receptor; type: functional
[9] = biological target: Metabotropic glutamate receptor 4 (Homo sapiens, UniProt Q14833); assay: Antagonist activity at mGlu4 receptor; type: functional
[10] = biological target: Metabotropic glutamate receptor 1 (Homo sapiens, UniProt Q13255); assay: Antagonist activity at mGlu1 receptor; type: functional
[11] = biological target: Metabotropic glutamate receptor 7 (Homo sapiens, UniProt Q14831); assay: Antagonist activity at mGlu7 receptor; type: functional
[12] = biological target: Metabotropic glutamate receptor 2 (Homo sapiens, UniProt Q14416); assay: Antagonist activity at mGlu2 receptor; type: functional
Rattus norvegicus [13] = assay: Anxiolytic activity against ip dosed Sprague-Dawley rat Geller-Seifter conflict model assessed as increase in punished response; type: functional, organism-based; procedure, shortened: as §2
Rattus norvegicus [14] = assay: Antipsychotic activity in Sprague-Dawley rat assessed as reversal of amphetamine-induced hyperlocomotion administered ip 30 mins before amphetamine-challenge; type: functional, organism-based
Procedure, shortened: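 Rats were given the test compound i.p. at 3, 10 or 30 mg/kg in 10% Tween 80 vehicle. Thirty minutes later they received amphetamine, 1 mg/kg s.c. Locomotor activity was then measured. Test compound or vehicle alone was also assessed without amphetamine.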

T1 sequence (P31424 whole entry): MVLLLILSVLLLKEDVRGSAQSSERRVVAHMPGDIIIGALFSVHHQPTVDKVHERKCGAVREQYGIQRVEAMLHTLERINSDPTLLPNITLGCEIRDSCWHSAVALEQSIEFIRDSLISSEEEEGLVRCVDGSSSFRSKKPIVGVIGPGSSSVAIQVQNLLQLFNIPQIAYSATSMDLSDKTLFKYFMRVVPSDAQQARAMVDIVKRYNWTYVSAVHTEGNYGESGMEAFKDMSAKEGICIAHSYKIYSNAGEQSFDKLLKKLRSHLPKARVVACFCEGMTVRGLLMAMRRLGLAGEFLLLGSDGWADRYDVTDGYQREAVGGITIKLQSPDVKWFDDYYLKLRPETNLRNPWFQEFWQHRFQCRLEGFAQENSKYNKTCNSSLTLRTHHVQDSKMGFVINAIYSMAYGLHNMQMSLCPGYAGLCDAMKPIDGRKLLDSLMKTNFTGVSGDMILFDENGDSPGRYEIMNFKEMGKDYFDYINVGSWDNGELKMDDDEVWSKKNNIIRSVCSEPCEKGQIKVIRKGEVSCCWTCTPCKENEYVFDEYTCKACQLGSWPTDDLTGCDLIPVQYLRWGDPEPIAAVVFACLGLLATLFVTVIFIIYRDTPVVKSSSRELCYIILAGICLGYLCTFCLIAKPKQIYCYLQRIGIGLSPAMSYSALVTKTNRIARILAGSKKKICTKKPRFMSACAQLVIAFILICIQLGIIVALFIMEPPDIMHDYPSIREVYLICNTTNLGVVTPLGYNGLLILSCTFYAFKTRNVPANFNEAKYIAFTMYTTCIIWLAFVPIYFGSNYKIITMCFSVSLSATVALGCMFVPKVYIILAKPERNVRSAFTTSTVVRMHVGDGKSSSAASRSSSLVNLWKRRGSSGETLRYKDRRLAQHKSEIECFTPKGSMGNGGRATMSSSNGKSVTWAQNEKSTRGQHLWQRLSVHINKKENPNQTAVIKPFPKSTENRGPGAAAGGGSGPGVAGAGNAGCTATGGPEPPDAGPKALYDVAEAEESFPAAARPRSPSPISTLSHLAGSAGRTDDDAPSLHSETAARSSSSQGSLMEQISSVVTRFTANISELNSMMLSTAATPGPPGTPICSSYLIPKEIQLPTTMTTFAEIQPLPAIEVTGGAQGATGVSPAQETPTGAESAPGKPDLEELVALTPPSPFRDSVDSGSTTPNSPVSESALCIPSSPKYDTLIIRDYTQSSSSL
Metabotropic glutamate receptor 5 (Rattus norvegicus), sequence (P31424 21-1203 limits assumed): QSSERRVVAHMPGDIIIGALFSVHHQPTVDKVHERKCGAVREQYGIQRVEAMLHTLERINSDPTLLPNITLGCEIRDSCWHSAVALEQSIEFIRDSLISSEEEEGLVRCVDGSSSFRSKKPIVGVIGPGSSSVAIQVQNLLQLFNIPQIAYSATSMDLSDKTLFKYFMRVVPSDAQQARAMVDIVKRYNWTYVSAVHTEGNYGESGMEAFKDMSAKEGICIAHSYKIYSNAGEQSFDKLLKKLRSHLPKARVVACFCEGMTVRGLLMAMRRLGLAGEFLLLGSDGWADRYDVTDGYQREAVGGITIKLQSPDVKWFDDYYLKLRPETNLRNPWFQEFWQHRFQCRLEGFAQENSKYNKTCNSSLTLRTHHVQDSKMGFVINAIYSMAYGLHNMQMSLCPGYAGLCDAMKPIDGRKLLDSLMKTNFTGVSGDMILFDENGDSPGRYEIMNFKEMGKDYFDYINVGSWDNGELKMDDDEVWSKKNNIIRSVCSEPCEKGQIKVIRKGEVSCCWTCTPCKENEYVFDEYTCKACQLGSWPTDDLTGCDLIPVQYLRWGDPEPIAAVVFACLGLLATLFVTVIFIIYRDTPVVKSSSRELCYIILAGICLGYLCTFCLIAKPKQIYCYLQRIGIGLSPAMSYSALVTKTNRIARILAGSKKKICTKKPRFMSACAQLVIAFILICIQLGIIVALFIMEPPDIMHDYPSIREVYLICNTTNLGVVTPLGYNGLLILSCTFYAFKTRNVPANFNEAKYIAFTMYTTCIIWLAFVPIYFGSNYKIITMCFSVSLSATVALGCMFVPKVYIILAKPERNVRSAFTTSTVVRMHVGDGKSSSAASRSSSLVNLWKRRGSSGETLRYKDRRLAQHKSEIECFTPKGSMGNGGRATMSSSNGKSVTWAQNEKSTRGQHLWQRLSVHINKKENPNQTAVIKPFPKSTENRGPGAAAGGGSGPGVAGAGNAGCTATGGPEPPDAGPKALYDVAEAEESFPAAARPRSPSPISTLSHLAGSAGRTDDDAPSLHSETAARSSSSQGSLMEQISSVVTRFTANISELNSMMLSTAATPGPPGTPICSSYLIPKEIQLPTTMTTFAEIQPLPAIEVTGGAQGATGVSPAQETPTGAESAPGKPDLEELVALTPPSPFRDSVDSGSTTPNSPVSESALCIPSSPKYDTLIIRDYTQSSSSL
Metabotropic glutamate receptor 8, sequence (O00222 whole entry): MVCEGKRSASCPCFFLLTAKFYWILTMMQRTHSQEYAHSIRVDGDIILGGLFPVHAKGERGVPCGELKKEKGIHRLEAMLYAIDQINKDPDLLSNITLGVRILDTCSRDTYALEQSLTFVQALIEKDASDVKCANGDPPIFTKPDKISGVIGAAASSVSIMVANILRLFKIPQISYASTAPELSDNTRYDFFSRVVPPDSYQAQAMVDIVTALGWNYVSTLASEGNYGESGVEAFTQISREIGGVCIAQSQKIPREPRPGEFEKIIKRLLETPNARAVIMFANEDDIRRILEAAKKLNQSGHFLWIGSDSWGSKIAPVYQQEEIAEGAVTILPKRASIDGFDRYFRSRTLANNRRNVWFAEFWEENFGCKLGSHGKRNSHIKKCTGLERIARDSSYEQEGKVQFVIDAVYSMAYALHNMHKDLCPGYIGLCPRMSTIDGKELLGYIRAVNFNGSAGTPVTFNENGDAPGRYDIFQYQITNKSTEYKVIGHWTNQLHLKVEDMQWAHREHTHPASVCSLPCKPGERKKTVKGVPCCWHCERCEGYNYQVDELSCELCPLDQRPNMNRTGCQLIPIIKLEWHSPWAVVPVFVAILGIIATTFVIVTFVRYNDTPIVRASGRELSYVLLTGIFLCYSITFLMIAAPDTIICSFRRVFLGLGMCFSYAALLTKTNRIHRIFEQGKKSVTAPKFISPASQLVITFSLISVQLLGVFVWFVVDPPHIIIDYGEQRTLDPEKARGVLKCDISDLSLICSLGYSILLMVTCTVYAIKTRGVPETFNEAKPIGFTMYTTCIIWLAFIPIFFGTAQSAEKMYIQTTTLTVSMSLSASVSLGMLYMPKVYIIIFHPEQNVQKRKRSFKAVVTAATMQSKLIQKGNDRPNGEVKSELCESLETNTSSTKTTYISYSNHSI
Metabotropic glutamate receptor 3, sequence (Q14832 whole entry): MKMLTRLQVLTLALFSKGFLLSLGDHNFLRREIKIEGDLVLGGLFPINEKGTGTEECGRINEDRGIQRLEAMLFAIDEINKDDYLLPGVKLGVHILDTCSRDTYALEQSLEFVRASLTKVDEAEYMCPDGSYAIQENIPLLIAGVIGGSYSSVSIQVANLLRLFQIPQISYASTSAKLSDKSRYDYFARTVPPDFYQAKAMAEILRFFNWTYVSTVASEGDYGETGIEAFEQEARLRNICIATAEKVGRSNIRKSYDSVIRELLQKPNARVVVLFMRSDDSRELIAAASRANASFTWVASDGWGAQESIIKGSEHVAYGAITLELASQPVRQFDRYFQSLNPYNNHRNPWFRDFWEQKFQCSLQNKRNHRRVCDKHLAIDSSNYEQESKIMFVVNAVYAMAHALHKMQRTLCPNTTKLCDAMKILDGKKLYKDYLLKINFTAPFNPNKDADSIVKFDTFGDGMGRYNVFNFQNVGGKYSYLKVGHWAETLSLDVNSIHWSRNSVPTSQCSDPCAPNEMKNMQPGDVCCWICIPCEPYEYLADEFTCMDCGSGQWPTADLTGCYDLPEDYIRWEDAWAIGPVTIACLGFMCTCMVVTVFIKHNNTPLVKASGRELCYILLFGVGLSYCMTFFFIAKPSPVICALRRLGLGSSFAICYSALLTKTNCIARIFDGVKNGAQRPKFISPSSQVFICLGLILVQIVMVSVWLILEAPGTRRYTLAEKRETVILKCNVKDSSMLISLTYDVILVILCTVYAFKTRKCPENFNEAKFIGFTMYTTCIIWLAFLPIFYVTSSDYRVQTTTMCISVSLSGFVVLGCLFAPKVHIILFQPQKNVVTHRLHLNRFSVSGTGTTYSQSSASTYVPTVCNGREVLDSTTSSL
Metabotropic glutamate receptor 7, sequence (Q14831 whole entry): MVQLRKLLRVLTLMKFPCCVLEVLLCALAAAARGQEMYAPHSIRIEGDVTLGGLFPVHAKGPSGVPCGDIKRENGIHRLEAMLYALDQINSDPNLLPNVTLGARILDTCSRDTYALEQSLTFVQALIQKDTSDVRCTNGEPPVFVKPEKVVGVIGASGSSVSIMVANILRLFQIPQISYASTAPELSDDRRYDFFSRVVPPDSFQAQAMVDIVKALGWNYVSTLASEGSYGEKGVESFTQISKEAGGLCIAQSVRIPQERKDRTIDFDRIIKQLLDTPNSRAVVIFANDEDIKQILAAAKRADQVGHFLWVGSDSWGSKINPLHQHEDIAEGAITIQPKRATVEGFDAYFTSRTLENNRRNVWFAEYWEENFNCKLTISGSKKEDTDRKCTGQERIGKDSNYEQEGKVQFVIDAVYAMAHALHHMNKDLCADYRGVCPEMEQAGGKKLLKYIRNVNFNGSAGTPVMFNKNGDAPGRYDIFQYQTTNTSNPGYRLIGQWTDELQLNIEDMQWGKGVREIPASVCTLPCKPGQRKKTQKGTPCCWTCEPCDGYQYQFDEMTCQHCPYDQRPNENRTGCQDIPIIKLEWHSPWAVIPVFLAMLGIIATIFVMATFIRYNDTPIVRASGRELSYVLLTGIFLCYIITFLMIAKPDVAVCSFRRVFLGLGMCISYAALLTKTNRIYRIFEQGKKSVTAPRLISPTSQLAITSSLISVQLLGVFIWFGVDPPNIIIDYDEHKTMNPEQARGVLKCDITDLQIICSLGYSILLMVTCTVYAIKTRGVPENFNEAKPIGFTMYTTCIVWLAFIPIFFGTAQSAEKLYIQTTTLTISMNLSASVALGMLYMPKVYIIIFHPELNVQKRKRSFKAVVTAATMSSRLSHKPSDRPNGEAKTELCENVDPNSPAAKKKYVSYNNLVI

Compound: COc1ncc(C#Cc2ccc(C)cc2)cn1
EC50 ([1]; hek293): Not Active

Compound: Cc1cccc(C#Cc2cncnc2)c1
IC50 ([3]; read-out: IC50): 7.5 nM

Compound: CCOc1ncc(C#Cc2ccccc2)cn1
IC50 ([3]; hek293): Not Active

Compound: Cc1ncc(C#Cc2ccccc2)cn1
EC50 ([1]; hek293): Not Active

Compound: CCc1ncc(C#Cc2ccccc2)cn1
EC50 ([1]; hek293): Not Active

Compound: CCOc1ncc(C#Cc2ccc(C)cc2)cn1
IC50 ([3]; hek293): Not Active

Compound: COc1ncc(C#Cc2ccccc2)cn1
EC50 ([1]; hek293): Not Active

Compound: Cc1cccc(C#Cc2cnc(C(C)(C)C)nc2)c1
EC50 ([1]; hek293): Not Active

Compound: Cc1ccc(C#Cc2ncccn2)cc1
Activity [5]: inactive
IC50 ([3]; read-out: IC50): > 10000 nM

Compound: COc1ncc(C#Cc2cccc(C)c2)cn1
EC50 ([1]; hek293): Not Active

Compound: Cc1ccc(C#Cc2cnc(C)nc2)cc1
EC50 ([1]; hek293): Not Active

Compound: CCc1ncc(C#Cc2ccc(C)cc2)cn1
EC50 ([1]; hek293): Not Active

Compound: CSc1ncc(C#Cc2ccccc2)cn1
fold change (FC) [2]: 11
EC50 ([1]; read-out: EC50): 120 nM

Compound: CCNc1ncc(C#Cc2ccccc2)cn1
EC50 ([1]; hek293): Not Active

Compound: CSc1ncc(C#Cc2ccc(C)cc2)cn1
EC50 ([1]; hek293): Not Active

Compound: Cc1cccc(C#Cc2ncccn2)c1
Activity (Rattus norvegicus [6]): 300%
IC50 [7]: > 10000 nM
IC50 [8]: > 10000 nM
IC50 [9]: > 10000 nM
IC50 [10]: > 10000 nM
IC50 ([3]; read-out: IC50): 10.8 nM
IC50 [11]: > 10000 nM
IC50 [12]: > 10000 nM
Activity (Rattus norvegicus [13]): Dose-dependent effect
Activity [4]: 100%

Compound: Cc1ccc(C#Cc2cnc(C(C)(C)C)nc2)cc1
EC50 ([1]; hek293): Not Active

Compound: CCNc1ncc(C#Cc2ccc(C)cc2)cn1
EC50 ([1]; hek293): Not Active

Compound: C(#Cc1cncnc1)c1ccccc1
Activity [5]: 29%
IC50 ([3]; read-out: IC50): 486 nM

Compound: CNc1ncc(C#Cc2ccccc2)cn1
fold change (FC) [2]: 15
IC50 [7]: > 10000 nM
IC50 [8]: > 10000 nM
IC50 [10]: > 10000 nM
EC50 ([1]; read-out: EC50): 14.3 nM
Activity (Rattus norvegicus [14]): Dose-dependent effect
IC50 [11]: > 10000 nM
IC50 [12]: > 10000 nM

More lines, now with the values ahead:

fold change (FC) [2]: 5.7
EC50 ([1]; read-out: EC50): 704 nM
Compound: CNc1ncc(C#Cc2ccc(C)cc2)cn1

fold change (FC) [2]: 4.2
Compound: Cc1ccc(C#Cc2cncnc2)cc1

EC50 ([1]; hek293): Not Active
Compound: CSc1ncc(C#Cc2cccc(C)c2)cn1

IC50 ([3]; read-out: IC50): 195 nM
Activity [4]: 100%
Compound: C(#Cc1ncccn1)c1ccccc1

fold change (FC) [2]: 6
EC50 ([1]; read-out: EC50): 247 nM
Compound: CC(C)(C)c1ncc(C#Cc2ccccc2)cn1

EC50 ([1]; hek293): Not Active
Compound: Cc1cccc(C#Cc2cnc(C)nc2)c1

fold change (FC) [2]: 5.9
EC50 ([1]; read-out: EC50): 21.1 nM
Compound: CNc1ncc(C#Cc2cccc(C)c2)cn1

EC50 ([1]; hek293): Not Active
Compound: CCc1ncc(C#Cc2cccc(C)c2)cn1

IC50 ([3]; read-out: IC50): 21.1 nM
Activity [4]: 100%
Compound: CCOc1ncc(C#Cc2cccc(C)c2)cn1

EC50 ([1]; hek293): Not Active
Compound: CCNc1ncc(C#Cc2cccc(C)c2)cn1
